Data: article PMC7771250 (ACS Infectious Diseases, 2020)
Read-outs that look alike come from different tables or passages of the source.

Tests used:
[1] = tested on: SARS-CoV-2 spike pseudotyped particle (PP); test: microbe, parasite or virus in culture; format: cell-based; conditions: Severe acute respiratory syndrome coronavirus 2, HEK-293T, 48 h, read-out: PP EC50
SARS-CoV-2 [2] = test: microbe, parasite or virus in culture; format: cell-based, SARS CoV-2 (USA_WA1/2020); conditions: Severe acute respiratory syndrome coronavirus 2, Vero C1008, 72 h, read-out: CPE EC50, Vero E6, 72 h; table: mean ± confidence interval
LC3B [3] = test: LC3B immunostaining autophagy assay, average of four cell lines; format: cell-based; conditions: for EC50: 16 h, read-out: autophagy EC50
in vitro = conditions: human
Vero E6 cells [4] = test: Cell; format: cell-based, monkey
LC3B [5] = test: LC3B immunostaining autophagy assay in Vero E6 cells; format: cell-based, monkey; conditions: Vero E6, about 16 h; for LC3B spot accumulation: 50 to 0.02 μM
Procedure, shortened: (§1)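 Cells were seeded overnight to 60% confluence and dosed at 8 points, 1:3 from 50 μM to 0.02 μM. They were fixed in ice-cold methanol for 10 min at −30 °C, blocked, and stained with rabbit anti-LC3B for 2 h at RT, AlexaFluor-647 anti-rabbit for 1 h, and Hoechst. Six fields per well were imaged. Spot count was normalized to DMSO (0%) and a reference (100%). Points with viability below 20% were excluded.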

[6] = cited from earlier work
Vero E6 cells [7] = conditions: for cytotoxicity (reduction of cell viability): at 30.0 μM; for CC50: read-out: CPE CC50, uninfected Vero E6, 72 h; for cell toxicity in the CPE counter assay: Vero E6, up to 30.0 μM
Vero E6 cells [8] = conditions: Vero E6, OpenData Portal screening data, Figure S14; cited from earlier work
SARS-CoV-2 [9] = conditions: Vero E6, OpenData Portal screening data, Figure S14; cited from earlier work
Vero E6 cells [10] = conditions: drug-repurposing screen in Vero E6 cells; cited from earlier work
acidic organelles = test: LysoTracker Deep Red staining in Vero E6 cells; format: cell-based, monkey
SARS-CoV-2 [11] = conditions: similar CPE assay with SARS-CoV-2 in Vero E6 cells; cited from earlier work
LC3B [12] = test: LC3B immunostaining autophagy assay in Huh-7.5 cells; format: cell-based, human
Procedure, shortened: as §1

[13] = cited from earlier work; for T1/2: 85 (chloroquine)
SARS-CoV-2 [14] = format: cell-based; conditions: EpiAirway, positive control
[15] = tested on: human bronchial epithelial cells; conditions: LDH release, 24 and 96 h

**Q.** With CCN(CC)CCNc1ccc(CO)c2sc3ccccc3c(=O)c12 [hycanthone] as the compound, how does the EC50 [1] read?
**A.** 1.88 ± 0.08 µM

**Q.** What about the EC50 (SARS-CoV-2 [2]) of the same compound?
**A.** 5.79 ± 0.26 µM

**Q.** What about the EC50 (LC3B [3]) of the same compound?
**A.** 7.35 ± 4.7 µM

**Q.** And the CC50 (in vitro)?
**A.** 11.7 ± 0.49 µM

**Q.** What about the cells killed (Vero E6 cells [4]; Vero E6, at 50 μM) of the same compound?
**A.** approximately 60%

**Q.** What about the “LC3B spot accumulation” value (LC3B [5]) of the same compound?
**A.** maximal spot counts

**Q.** And the “absorption” value ([6]; monkey)?
**A.** well-absorbed in monkey

**Q.** What about the T1/2 ([6]; species not given, human data lacking) of the same compound?
**A.** 0.12 to 0.21 days

**Q.** And the “cytotoxicity (reduction of cell viability)” value (Vero E6 cells [7]; Vero E6)?
**A.** ~100%

**Q.** For CC(C)(O)CNc1ncc(-c2ccnc(Nc3ccnc(Cl)c3)n2)c(CC2CC2)n1 [VPS34-IN-1], which “cytotoxicity” value (Vero E6 cells [8]) is on record?
**A.** cytotoxicity was observed at higher concentrations

**Q.** What about the “SARS-CoV-2 CPE inhibition” value (SARS-CoV-2 [9]) of the same compound?
**A.** potently inhibited the SARS-CoV-2 CPE at concentrations that were not cytotoxic

**Q.** Which EC50 [1] does the source give for OC(c1cc(C(F)(F)F)nc2c(C(F)(F)F)cccc12)C1CCCCN1 (centres unmarked) [mefloquine] here?
**A.** 8.84 ± 0.64 µM

**Q.** What about the EC50 (SARS-CoV-2 [2]) of the same compound?
**A.** 3.85 ± 0.24 µM

**Q.** What about the CC50 (Vero E6 cells [10]) of the same compound?
**A.** > 18.5 µM

**Q.** And the CC50 (in vitro)?
**A.** 5.4 ± 0.01 µM

**Q.** And the “LysoTracker staining” value (acidic organelles)?
**A.** dramatic elevations in LysoTracker relative spot intensity

**Q.** What about the EC50 (SARS-CoV-2 [11]) of the same compound?
**A.** 7.11 µM

**Q.** What about the EC50 (LC3B [12]; Homo sapiens, Huh7.5, read-out: autophagy EC50) of the same compound?
**A.** 7.3 µM

**Q.** What about the “LC3B spot counts” value (LC3B [12]; Huh-7.5) of the same compound?
**A.** increased LC3B spot counts even at low concentrations

**Q.** What about the “cytotoxicity on the basis of nuclei counts” value (Vero E6 cells [4]; Vero E6, at 50 μM) of the same compound?
**A.** completely toxic

**Q.** What about the “toxicity in the LysoTracker assay” value (Vero E6 cells [4]; Vero E6, highest concentration (50 μM)) of the same compound?
**A.** toxic at the highest concentration

**Q.** And the “LC3B spot accumulation” value (LC3B [5])?
**A.** ineffective at inducing LC3B spot accumulation

**Q.** What about the cytotoxicity (Vero E6 cells [7]; at 15.0 to 30.0 μM, Vero E6) of the same compound?
**A.** 100%

**Q.** What does the source list for CN(C)CCCN1c2ccccc2CCc2ccc(Cl)cc21 [clomipramine]?
**A.** LC3B increase across the cell lines (LC3B [3]; Vero E6, HeLa, HEK293T, Huh-7.5): effective in increasing LC3B in all cell lines except for Vero E6; CC50 (Vero E6 cells [10]): > 30 µM; Vd [13]: high Vd; CC50 (in vitro): 18.6 ± 0.29 µM; LysoTracker staining (acidic organelles): dramatic elevations in LysoTracker relative spot intensity; cytotoxicity on the basis of nuclei counts (Vero E6 cells [4]; Vero E6, at 50 μM): not cytotoxic; increase of LC3B spot count (LC3B [5]; normalized to DMSO (0%) and CQ (100%)): 40%; cytotoxicity (reduction of cell viability) (Vero E6 cells [7]; Vero E6): less than 20%; CC50 (Vero E6 cells [7]): > 30 µM

**Q.** With CCC(CC)COC(=O)[C@H](C)N[P@](=O)(OC[C@H]1O[C@@](C#N)(c2ccc3c(N)ncnn23)[C@H](O)[C@@H]1O)Oc1ccccc1 [remdesivir] as the compound, how does the EC50 (SARS-CoV-2 [2]) read?
**A.** 7.04 µM

**Q.** What about the “reduction of viral titers” value (SARS-CoV-2 [14]) of the same compound?
**A.** highly effective in reducing viral titers

**Q.** What about the “cytotoxicity in EpiAirway” value [15] of the same compound?
**A.** without any cytotoxicity

**Q.** And the “cell toxicity in the CPE counter assay” value (Vero E6 cells [7])?
**A.** no apparent cytotoxicity

**Q.** For CO/C1=C\C(C)=C\[C@@H](C)[C@@H](O)[C@@H](C)C/C(C)=C/C=C/[C@H](OC)[C@@H]([C@@H](C)[C@@H](O)[C@H](C)[C@@]2(O)C[C@@H](O)[C@H](C)[C@@H](C(C)C)O2)OC1=O [Bafilomycin A1], which “cytotoxicity” value (Vero E6 cells [8]) is on record?
**A.** highly cytotoxic

**Q.** What about the “SARS-CoV-2 CPE inhibition” value (SARS-CoV-2 [9]) of the same compound?
**A.** able to block SARS-CoV-2 CPE at nontoxic nanomolar concentrations

**Q.** Which EC50 [1] does the source give for CCN(CCO)CCCC(C)Nc1ccnc2cc(Cl)ccc12 (centres unmarked) [hydroxychloroquine] here?
**A.** 2.19 ± 0.07 µM

**Q.** What about the EC50 (SARS-CoV-2 [2]) of the same compound?
**A.** 4.47 µM

**Q.** And the EC50 (LC3B [3])?
**A.** 6.55 ± 6.67 µM

**Q.** And the T1/2 ([13]; 86 (hydroxychloroquine))?
**A.** ~40 days

**Q.** What about the “absorption” value ([13]; ref 82 (clomipramine), 86 (hydroxychloroquine)) of the same compound?
**A.** rapid and complete absorption

**Q.** What about the CC50 (in vitro) of the same compound?
**A.** 16.7 ± 20.3 µM

**Q.** And the EC50 (SARS-CoV-2 [11])?
**A.** 9.21 µM

**Q.** What about the “cell toxicity in the CPE counter assay” value (Vero E6 cells [7]) of the same compound?
**A.** no associated cell toxicity

**Q.** And the CC50 (Vero E6 cells [7])?
**A.** > 30 µM

**Q.** For CCN(CC)CCCC(C)Nc1ccnc2cc(Cl)ccc12 (centres unmarked) [chloroquine], which EC50 [1] is on record?
**A.** 1.37 ± 0.1 µM

**Q.** And the EC50 (SARS-CoV-2 [2])?
**A.** 2.01 µM

**Q.** What about the EC50 (LC3B [3]) of the same compound?
**A.** 3.29 ± 1.86 µM

**Q.** What about the T1/2 ([13]; 86 (hydroxychloroquine)) of the same compound?
**A.** 30 to 60 days

**Q.** What about the plasma bound [13] of the same compound?
**A.** 50–70%

**Q.** And the CC50 (in vitro)?
**A.** 12 ± 0.51 µM

**Q.** What about the EC50 (SARS-CoV-2 [11]) of the same compound?
**A.** 42 µM

**Q.** What about the “cell toxicity in the CPE counter assay” value (Vero E6 cells [7]) of the same compound?
**A.** no associated cell toxicity

**Q.** And the CC50 (Vero E6 cells [7])?
**A.** > 30 µM
